Test results as given in ChEMBL document CHEMBL1759883, “Synthesis and biological evaluation of indazole derivatives” (Eur J Med Chem, 2011).

Assays:
[1] = target: Nitric oxide synthase, inducible (Rattus norvegicus) (UniProt Q06518); test: Inhibition of iNOS in LPS-stimulated Wistar rat lung assessed as inhibition of [3H]L-arginine to [3H]L-citrulline conversion at 1 mM by liquid scintillation counting
How it was run: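 Lungs from male Wistar rats (220–250 g) taken 6 h after i.v. LPS (10 mg/kg in saline), homogenized in Tris buffer pH 7.6 with protease inhibitors, and spun at 2500g. The supernatant was incubated 30 min at 37 °C with 10 µM L-arginine plus 40 nM L-³H-arginine, cofactors, 0.75 mM NADPH (final) and 10 mM EDTA. ³H-citrulline was isolated on Dowex-50W; compounds at 1 mM.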

Rattus norvegicus = species: Rattus norvegicus; test: Selectivity ratio of inhibition of iNOS in Wistar rat lung to inhibition of nNOS in Wistar rat striata
[2] = target: Nitric oxide synthase 1 (Rattus norvegicus) (UniProt P29476); test: Inhibition of nNOS in untreated Wistar rat striata assessed as inhibition of [3H]L-arginine to [3H]L-citrulline conversion at 1 mM by liquid scintillation counting
Nitric oxide synthase 1 = Nitric oxide synthase 1 (Rattus norvegicus, UniProt P29476); test: Inhibition of nNOS in untreated Wistar rat striata assessed as inhibition of [3H]L-arginine to [3H]L-citrulline conversion by liquid scintillation counting
Sequence of Nitric oxide synthase 1 (P29476 whole entry): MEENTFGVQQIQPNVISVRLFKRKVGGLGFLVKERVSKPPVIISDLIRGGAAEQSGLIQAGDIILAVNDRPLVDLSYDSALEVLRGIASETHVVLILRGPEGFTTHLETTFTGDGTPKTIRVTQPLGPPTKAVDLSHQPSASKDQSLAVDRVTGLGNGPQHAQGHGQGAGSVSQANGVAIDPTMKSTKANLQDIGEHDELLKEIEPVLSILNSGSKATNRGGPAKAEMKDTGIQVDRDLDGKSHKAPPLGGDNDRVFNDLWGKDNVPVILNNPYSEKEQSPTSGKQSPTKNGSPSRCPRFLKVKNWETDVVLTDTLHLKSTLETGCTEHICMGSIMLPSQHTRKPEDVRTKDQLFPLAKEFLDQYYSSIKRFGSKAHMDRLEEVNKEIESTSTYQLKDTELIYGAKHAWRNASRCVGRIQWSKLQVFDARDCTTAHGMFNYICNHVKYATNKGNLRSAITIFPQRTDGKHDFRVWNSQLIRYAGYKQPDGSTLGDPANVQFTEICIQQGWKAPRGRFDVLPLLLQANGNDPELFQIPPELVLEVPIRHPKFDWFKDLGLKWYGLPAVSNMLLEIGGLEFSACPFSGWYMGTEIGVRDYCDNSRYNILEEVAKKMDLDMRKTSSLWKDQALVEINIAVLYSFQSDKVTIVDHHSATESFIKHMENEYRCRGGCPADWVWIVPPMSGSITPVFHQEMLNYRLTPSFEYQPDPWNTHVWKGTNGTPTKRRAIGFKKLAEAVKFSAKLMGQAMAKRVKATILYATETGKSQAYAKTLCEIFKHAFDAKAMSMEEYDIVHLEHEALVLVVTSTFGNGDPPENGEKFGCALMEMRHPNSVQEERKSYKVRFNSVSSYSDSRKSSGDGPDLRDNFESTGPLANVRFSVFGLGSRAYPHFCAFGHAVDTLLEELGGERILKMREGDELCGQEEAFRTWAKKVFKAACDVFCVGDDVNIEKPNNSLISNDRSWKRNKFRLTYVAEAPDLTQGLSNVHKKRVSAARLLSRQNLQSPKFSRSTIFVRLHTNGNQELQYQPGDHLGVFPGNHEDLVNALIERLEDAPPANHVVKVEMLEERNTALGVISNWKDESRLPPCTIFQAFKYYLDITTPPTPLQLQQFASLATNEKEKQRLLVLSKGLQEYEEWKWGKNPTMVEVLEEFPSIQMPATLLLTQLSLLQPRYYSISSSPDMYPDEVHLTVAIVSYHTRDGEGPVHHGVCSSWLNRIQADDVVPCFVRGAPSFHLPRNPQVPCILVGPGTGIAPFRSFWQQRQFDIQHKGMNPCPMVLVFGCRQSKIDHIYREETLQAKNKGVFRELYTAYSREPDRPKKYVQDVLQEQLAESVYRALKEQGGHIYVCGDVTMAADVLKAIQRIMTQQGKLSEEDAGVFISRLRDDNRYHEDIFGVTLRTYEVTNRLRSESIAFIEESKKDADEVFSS

Sequence of Nitric oxide synthase 1 (Rattus norvegicus) (P29476 whole entry): as above
Sequence of Nitric oxide synthase, inducible (Rattus norvegicus) (Q06518 whole entry): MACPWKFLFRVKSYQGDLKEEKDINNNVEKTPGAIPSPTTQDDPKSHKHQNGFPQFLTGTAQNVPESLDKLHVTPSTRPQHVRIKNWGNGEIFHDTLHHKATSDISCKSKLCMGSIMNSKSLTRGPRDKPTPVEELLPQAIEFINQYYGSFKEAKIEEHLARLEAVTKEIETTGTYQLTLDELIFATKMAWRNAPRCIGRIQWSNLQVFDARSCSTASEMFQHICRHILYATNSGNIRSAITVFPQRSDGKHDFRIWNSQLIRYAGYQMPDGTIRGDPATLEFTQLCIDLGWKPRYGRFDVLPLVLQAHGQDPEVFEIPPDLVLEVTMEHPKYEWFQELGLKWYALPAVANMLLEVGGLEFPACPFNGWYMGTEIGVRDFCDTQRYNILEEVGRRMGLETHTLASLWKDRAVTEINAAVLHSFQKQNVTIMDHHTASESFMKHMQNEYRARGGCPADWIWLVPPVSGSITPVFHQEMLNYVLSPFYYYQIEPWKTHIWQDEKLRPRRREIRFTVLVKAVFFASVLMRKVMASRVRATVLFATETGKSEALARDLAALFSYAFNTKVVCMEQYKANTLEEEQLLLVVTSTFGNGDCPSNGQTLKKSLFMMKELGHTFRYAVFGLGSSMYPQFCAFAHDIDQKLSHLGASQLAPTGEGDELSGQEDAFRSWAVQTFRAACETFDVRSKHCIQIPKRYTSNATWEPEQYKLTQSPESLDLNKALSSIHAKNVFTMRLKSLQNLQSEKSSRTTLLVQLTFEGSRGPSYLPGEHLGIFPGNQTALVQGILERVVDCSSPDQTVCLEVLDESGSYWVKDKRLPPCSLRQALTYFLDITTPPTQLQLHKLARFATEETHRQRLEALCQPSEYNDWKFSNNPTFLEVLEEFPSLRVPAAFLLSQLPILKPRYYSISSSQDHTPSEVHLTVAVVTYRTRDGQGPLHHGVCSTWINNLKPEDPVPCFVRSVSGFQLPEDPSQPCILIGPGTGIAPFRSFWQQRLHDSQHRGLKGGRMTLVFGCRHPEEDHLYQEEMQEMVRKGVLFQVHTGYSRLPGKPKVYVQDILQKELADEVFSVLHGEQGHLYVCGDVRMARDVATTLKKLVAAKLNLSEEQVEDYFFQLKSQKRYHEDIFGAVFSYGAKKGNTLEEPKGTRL

| IC50 (Nitric oxide synthase 1) [mM] | SMILES | inhibition [1] [%] | Ratio (Rattus norvegicus) | inhibition [2] [%] |
| --- | --- | --- | --- | --- |
|  | Fc1c(F)c(F)c2[nH]ncc2c1F | 98.7 | 2 | 43.3 |
|  | COc1cccc2c[nH]nc12 | 70 |  |  |
|  | Cc1n[nH]c2c(F)c(F)c([N+](=O)[O-])cc12 | 95.6 |  | 85.4 |
|  | COC(=O)c1c(F)c(F)c(F)c2c(O)n[nH]c12 | 49.6 |  | 5.1 |
|  | c1ccc2[nH]ncc2c1 | 45 |  | 11.2 |
|  | O=[N+]([O-])c1c(F)cc(F)c2c(O)n[nH]c12 | 91 | 6 | 14.9 |
|  | O=[N+]([O-])c1cccc2c(O)n[nH]c12 | 8.2 |  | 18.9 |
|  | COC(=O)c1c(F)c(F)c2c(O)n[nH]c2c1F | 46.2 |  | 19.7 |
| > 1 | O=c1[nH][nH]c2ccccc12 |  |  |  |
|  | O=C(O)c1c(F)c(F)c2[nH]nc(O)c2c1F | 16.3 |  | 12.1 |
|  | CCOC(=O)c1c(F)c(F)c(F)c2c(O)n[nH]c12 | 43.7 |  | 5.6 |
|  | COC(=O)c1c(F)c(F)c(F)c2[nH]nc(O)c12 | 22.6 |  | 6.3 |
|  | N#Cc1cccc2cn[nH]c12 | 80 |  | 88 |
|  | Oc1n[nH]c2c(F)c(F)ccc12 | 89.1 |  | 57.1 |
|  | Oc1n[nH]c2ccccc12 | 55.1 |  | 31.4 |
|  | Oc1n[nH]c2cc(F)cc(F)c12 | 48.1 |  | 11.1 |
|  | O=C(O)c1c(F)c(F)c(F)c2[nH]nc(O)c12 | 62.6 | 35 | 1.8 |
|  | CCOC(=O)c1c(F)c(F)c(F)c2[nH]nc(O)c12 | 38.7 |  | 1.2 |
|  | Cc1n[nH]c2ccccc12 | 77.4 |  | 33.7 |
|  | Cc1n[nH]c2c(F)c(F)ccc12 | 69.2 |  | 58.4 |
|  | CCOC(=O)c1c(F)c(F)c2c(O)n[nH]c2c1F | 53.5 |  | 10.2 |
|  | COC(=O)c1c(F)c(F)c2[nH]nc(O)c2c1F | 48.9 |  | 13.3 |
|  | O=C(O)c1c(F)c(F)c(F)c2c(O)n[nH]c12 | 40.7 |  | 11.1 |
|  | O=C(O)c1c(F)c(F)c2c(O)n[nH]c2c1F | 42 |  | 5.4 |
|  | CCc1n[nH]c2ccccc12 |  |  | 18.8 |
|  | CCOC(=O)c1c(F)c(F)c2[nH]nc(O)c2c1F | 51.8 |  | 2.5 |
|  | Cc1n[nH]c2c([N+](=O)[O-])c(F)cc(F)c12 | 92 |  | 90 |
|  | Cc1n[nH]c2cc(F)cc(F)c12 | 74.3 |  | 52.1 |
|  | Fc1c(F)c(F)c(-c2n[nH]c3c(F)c(F)c(F)c(F)c23)c(F)c1F |  | 10 |  |
|  | FC(F)(F)c1n[nH]c2ccccc12 | 80.1 |  | 69.9 |
